Measured values taken from ChEMBL document CHEMBL3576822 (J Med Chem, 2015).

Experiments:
Type in all cases: functional, cell-based
[1] = target: T1, Growth hormone secretagogue receptor type 1 (Homo sapiens, UniProt Q92847); experiment: Inverse agonist activity at human GHSR1a receptor expressed in COS-7 cells assessed as inositol phosphate accumulation after 2 hrs by anion exchange chromatography relative to control
[2] = target: T1, Growth hormone secretagogue receptor type 1; experiment: Inverse agonist activity at human GHSR1a receptor expressed in COS-7 cells assessed as inositol phosphate accumulation after 2 hrs by anion exchange chromatography
[3] = target: T2, Neuropeptide Y receptor type 2 (Homo sapiens, UniProt P49146); experiment: Agonist activity at human neuropeptide Y Y2 receptor expressed in COS-7 cells cotransfected with chimeric Gi/q protein assessed as inositol phosphate accumulation after 2 hrs by anion exchange chromatography; settings: cos-7
T2 sequence (P49146 whole entry): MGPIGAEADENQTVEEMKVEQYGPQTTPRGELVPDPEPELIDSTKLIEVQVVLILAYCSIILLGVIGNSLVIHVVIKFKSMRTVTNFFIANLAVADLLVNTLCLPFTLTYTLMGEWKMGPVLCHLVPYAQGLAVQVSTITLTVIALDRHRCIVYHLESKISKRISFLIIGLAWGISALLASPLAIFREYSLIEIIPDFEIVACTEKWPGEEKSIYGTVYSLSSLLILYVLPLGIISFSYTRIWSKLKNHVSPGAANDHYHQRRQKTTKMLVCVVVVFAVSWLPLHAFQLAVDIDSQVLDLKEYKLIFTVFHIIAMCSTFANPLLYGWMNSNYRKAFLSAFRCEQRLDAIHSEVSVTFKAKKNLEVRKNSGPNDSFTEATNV
Summary of the method: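 Inositol phosphate turnover in COS-7 cells stably co-expressing human Y2 receptor and chimeric Gi/q protein; concentration-response curves, responses as % of maximum Y2 activity; SEM over two biological replicates.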

T1 sequence (Q92847 whole entry): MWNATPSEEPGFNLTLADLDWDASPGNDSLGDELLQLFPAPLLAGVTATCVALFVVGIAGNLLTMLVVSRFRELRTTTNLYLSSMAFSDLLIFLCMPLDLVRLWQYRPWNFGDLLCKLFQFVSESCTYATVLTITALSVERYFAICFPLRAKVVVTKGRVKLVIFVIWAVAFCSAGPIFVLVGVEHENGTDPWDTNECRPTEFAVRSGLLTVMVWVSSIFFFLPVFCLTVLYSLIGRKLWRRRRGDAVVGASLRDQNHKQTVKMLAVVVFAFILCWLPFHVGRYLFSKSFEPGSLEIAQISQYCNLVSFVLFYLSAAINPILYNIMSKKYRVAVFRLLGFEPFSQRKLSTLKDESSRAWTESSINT

Row | Efficacy [1] | EC50 ([2]; cos-7) | EC50 [3] | EC50 [2] | SMILES
1 | 84% | – | – | – | CC(C)C[C@H](NC(=O)[C@H](CC(C)C)NC(=O)[C@@H](Cc1c[nH]c2ccccc12)NC(=O)[C@H](Cc1ccccc1)NC(=O)[C@H](Cc1cccc2ccccc12)NC(=O)[C@H](CCCCN)NC(=O)[C@H](CCCCN)NC(=O)CCC(=O)O)C(N)=O
2 | – | 189 nM | – | – | CC(C)C[C@H](NC(=O)[C@@H](Cc1c[nH]c2ccccc12)NC(=O)[C@H](Cc1ccccc1)NC(=O)[C@@H](Cc1cccc2ccccc12)NC(=O)[C@@H](N)CCCCN)C(=O)N[C@@H](CC(N)=O)C(=O)O
3 | 86% | – | – | – | CC(C)C[C@H](NC(=O)[C@@H](Cc1c[nH]c2ccccc12)NC(=O)[C@H](Cc1ccccc1)NC(=O)[C@H](Cc1cccc2ccccc12)NC(=O)[C@@H](N)CCCCN)C(=O)N[C@@H](CC(N)=O)C(=O)O
4 | – | 70.2 nM | > 1000 nM | – | CC(C)C[C@H](NC(=O)[C@@H](Cc1c[nH]c2ccccc12)NC(=O)[C@H](Cc1ccccc1)NC(=O)[C@@H](Cc1cccc2ccccc12)NC(=O)[C@@H](N)CCCCN)C(=O)N[C@@H](CCC(N)=O)C(=O)O
5 | 74% | – | – | 331 nM | CC(=O)N[C@@H](CCCCNC(=O)CCNC(=O)[C@H](CC(N)=O)NC(=O)[C@H](CC(C)C)NC(=O)[C@@H](Cc1c[nH]c2ccccc12)NC(=O)[C@H](Cc1ccccc1)NC(=O)[C@@H](Cc1cccc2ccccc12)NC(=O)[C@@H](N)CCCCN)C(=O)N[C@@H](CC(C)C)C(=O)N[C@@H](CCCNC(=N)N)C(=O)N[C@@H](Cc1cnc[nH]1)C(=O)N[C@@H](Cc1ccc(O)cc1)C(=O)N[C@@H](CC(C)C)C(=O)N[C@@H](CC(N)=O)C(=O)N[C@@H](CC(C)C)C(=O)N[C@@H](CC(C)C)C(=O)N[C@H](C(=O)N[C@@H](CCCNC(=N)N)C(=O)N[C@@H](CCC(N)=O)C(=O)N[C@@H](CCCNC(=N)N)C(=O)N[C@@H](Cc1ccc(O)cc1)C(N)=O)[C@@H](C)O
6 | – | 29 nM | > 1000 nM | – | CC(C)C[C@H](NC(=O)[C@H](CC(C)C)NC(=O)[C@@H](Cc1c[nH]c2ccccc12)NC(=O)[C@H](Cc1ccccc1)NC(=O)[C@@H](Cc1cccc2ccccc12)NC(=O)[C@H](CCCCN)NC(=O)CCC(=O)O)C(N)=O
7 | – | 60.2 nM | > 1000 nM | – | CC(C)C[C@H](NC(=O)[C@H](CC(C)C)NC(=O)[C@@H](Cc1c[nH]c2ccccc12)NC(=O)[C@H](Cc1ccccc1)NC(=O)[C@@H](Cc1cccc2ccccc12)NC(=O)[C@H](CCCCN)NC(=O)[C@H](CCCCN)NC(=O)CCC(=O)O)C(N)=O
8 | 64% | – | – | 267 nM | CC(=O)N[C@@H](CCCCNC(=O)CCCCCNC(=O)[C@H](CC(N)=O)NC(=O)[C@H](CC(C)C)NC(=O)[C@@H](Cc1c[nH]c2ccccc12)NC(=O)[C@H](Cc1ccccc1)NC(=O)[C@@H](Cc1cccc2ccccc12)NC(=O)[C@@H](N)CCCCN)C(=O)N[C@@H](CC(C)C)C(=O)N[C@@H](CCCNC(=N)N)C(=O)N[C@@H](Cc1cnc[nH]1)C(=O)N[C@@H](Cc1ccc(O)cc1)C(=O)N[C@@H](CC(C)C)C(=O)N[C@@H](CC(N)=O)C(=O)N[C@@H](CC(C)C)C(=O)N[C@@H](CC(C)C)C(=O)N[C@H](C(=O)N[C@@H](CCCNC(=N)N)C(=O)N[C@@H](CCC(N)=O)C(=O)N[C@@H](CCCNC(=N)N)C(=O)N[C@@H](Cc1ccc(O)cc1)C(N)=O)[C@@H](C)O
9 | 88% | – | – | – | CC(C)C[C@H](NC(=O)[C@H](CC(C)C)NC(=O)[C@@H](Cc1c[nH]c2ccccc12)NC(=O)[C@H](Cc1ccccc1)NC(=O)[C@H](Cc1cccc2ccccc12)NC(=O)[C@H](CCCCN)NC(=O)CCC(=O)O)C(N)=O
10 | 92% | – | – | – | CC(C)C[C@H](NC(=O)[C@@H](Cc1c[nH]c2ccccc12)NC(=O)[C@H](Cc1ccccc1)NC(=O)[C@H](Cc1cccc2ccccc12)NC(=O)[C@@H](N)CCCCN)C(=O)N[C@@H](CCC(N)=O)C(=O)O
